Here are results for 13 molecules from PubChem BioAssay.

Active and inactive are the calls of the source.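 How the source made its calls, unless noted: active means fluorescence slope after compound addition differing from the mean of all screened samples at 99.7% confidence, in either direction; inactive means the rest.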

The nature of assay [1]: inhibitors of TNFa-induced NFkB p65 translocation, primary screen, imaging, HUVEC, MLSMR starter and 10KST1 sets (AID 438;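 active means inhibition above 20% together with a positive visual image hit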;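 further: compound added about 3h40 before a 20 min TNFalpha stimulation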;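 on inhibition: signal is the nuclear over cytoplasmic p65 intensity ratio per well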). The settings on record: HUVEC TNFa-induced p65 nuclear translocation; cell count: measured here: nuclei count (cytotoxicity indicator), at 2.08 µM; inhibition: at 2 µM, stronger effect = higher value, 0% TNFa-plus-vehicle, 100% no-TNFa wells.
Assay [2] in a line: endothelial E-selectin expression blockers – imaging, HUVEC, immunofluorescence, MLSMR starter and 10KST1 sets, primary screen (AID 487;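 active means visually confirmed hit in the image check and inhibition above 20%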;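 on inhibition: signal is fraction of cell area covered by stained E-selectin grains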;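 on nuclei count: 100% = median nuclei count of all wells on the same plate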). Particulars: HUVEC TNFalpha-induced E-selectin immunofluorescence imaging, at 2 µM; inhibition: stronger effect = higher value; nuclei count: measured here: cell number, toxicity.
Assay [3] can be described thus: Primary imaging screen for DUSP6 inhibitors that restore phospho-Erk in transfected HeLa cells, chemical complementation (AID 609;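 active means compounds giving at least 50% inhibition in the cell-based MKP-3 phosphatase rescue imaging test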;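 on inhibition: phospho-Erk level distribution per well compared with pooled transfected vehicle control wells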). The settings on record: HeLa MKP-3 transfected, phospho-Erk imaging KS statistic, at 10 µM, cells stimulated with TPA for 15 min.
Assay [4] addresses Dual specificity protein phosphatase 6 (Homo sapiens) (UniProt Q16828). Described as above. Particulars: HeLa MKP-3 transfected, phospho-Erk imaging KS statistic; at 10 µM; stronger effect = higher value; cells stimulated with TPA for 15 min.
The target in assay [5] is Voltage-gated potassium channel subunit beta-2 (Rattus norvegicus) (UniProt P62483). The assay is described as follows: inhibitors of rat Kvbeta2 reductase activity – biochemical, NADPH fluorescence, primary screen (AID 622;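 active means fluorescence slope higher than the sample average by over 3 SD, cut at about -0.22 in these data, passing the limit was not always enough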;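 further: slope of raw intensity against log time taken from 70 to 1610 s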). The settings on record: recombinant KvBeta, 4-cyanobenzaldehyde reduction, at 10 µM, stronger effect = higher value.
Sequence of Voltage-gated potassium channel subunit beta-2 (Rattus norvegicus) (P62483 whole entry, looked up): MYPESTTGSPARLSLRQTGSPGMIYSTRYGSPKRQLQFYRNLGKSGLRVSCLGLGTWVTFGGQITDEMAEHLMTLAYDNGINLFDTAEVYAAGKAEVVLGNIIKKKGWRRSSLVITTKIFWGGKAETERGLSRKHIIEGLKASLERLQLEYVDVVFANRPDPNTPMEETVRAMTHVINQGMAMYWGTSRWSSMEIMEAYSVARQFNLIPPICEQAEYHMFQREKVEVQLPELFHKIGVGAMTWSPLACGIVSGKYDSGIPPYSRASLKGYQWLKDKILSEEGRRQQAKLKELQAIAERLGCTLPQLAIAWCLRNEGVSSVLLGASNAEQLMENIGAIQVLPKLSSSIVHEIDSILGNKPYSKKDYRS
Assay [6] has the same target. Nature of the assay: enhancers of rat Kvbeta2 NADPH turnover – biochemical, NADPH fluorescence, primary screen (AID 623;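 active means NADPH fluorescence slope more negative than the mean of all samples by about 3 SD, 99.7% confidence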;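 further: fluorescence intensity change per second fitted from 20 to 320 s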). The settings on record: Recombinant KvBeta, NADPH fluorescence decrease slope, 10 min; at 10 µM; stronger effect = lower value.
In assay [7] the target is Alpha-2C adrenergic receptor (Homo sapiens) (UniProt P18825). The assay is described as follows: compounds altering alpha2C-coupled GIRK flux – cell-based, HEK293 alpha2C/GIRK1/2, thallium flux, primary screen (AID 624).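 Further: slope of fluorescence ratio to pre-addition baseline per second over 15 to 24 s.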 Particulars: thallium flux BTC fluorescence, at 10 µM, actives lie on both sides.
Sequence of Alpha-2C adrenergic receptor (Homo sapiens) (P18825 whole entry, looked up): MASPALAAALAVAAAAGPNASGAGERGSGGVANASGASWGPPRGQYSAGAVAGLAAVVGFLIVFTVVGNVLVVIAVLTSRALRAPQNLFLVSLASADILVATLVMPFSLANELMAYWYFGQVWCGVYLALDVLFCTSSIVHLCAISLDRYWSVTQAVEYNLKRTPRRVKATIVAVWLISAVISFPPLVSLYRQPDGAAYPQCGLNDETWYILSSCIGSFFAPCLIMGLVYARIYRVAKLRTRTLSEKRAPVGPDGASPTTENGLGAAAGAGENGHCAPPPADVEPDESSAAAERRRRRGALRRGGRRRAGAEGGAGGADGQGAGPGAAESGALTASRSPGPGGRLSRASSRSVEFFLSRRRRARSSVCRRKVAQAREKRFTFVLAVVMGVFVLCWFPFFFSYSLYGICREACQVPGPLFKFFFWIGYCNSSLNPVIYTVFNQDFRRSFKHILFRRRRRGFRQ
Assay [8] can be described thus: inhibitors of larval lipid processing in zebrafish, primary screen, whole organism, PED6 fluorescence, gall bladder and intestine (AID 686;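 active means a full or partial loss of lipid-probe fluorescence in the fish gall bladder, intestine or both, judged by eye; inactive means no fluorescence loss, or compound toxic to the fish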;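 further: signal comes from phospholipase A2 cleavage of quenched PED6 carried via bile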). Particulars: Zebrafish larvae PED6 lipid processing, fluorescence scoring; screened at 20 µM (by protocol). The method in brief: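 Doses: 20 µM single dose. Test system: live zebrafish larvae aged 5-7 days, whole organism. Quantity: five larvae per well. Measured by: By-eye fluorescence microscopy. Reagent: ingested quenched lipid PED6 at 100 nM. Read-out: visual per-well fluorescence inhibition score. Times: overnight exposure of larvae to compound plus PED6.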

A short description of assay [9]: loss of swimming-algae plug formation – whole organism, Chlamydomonas reinhardtii, WT vs cilia-less mutant, absorbance, 96-well, primary screen (AID 463189;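 active means inhibition at or above 50% relative to wild type and mutant plate controls; inactive means inhibition below 50%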;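 further: 0% = wild type cc124 cells in DMSO and 100% = ciliumless bld1 mutant cells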). Particulars: Chlamydomonas reinhardtii gravitaxis, OD600 absorbance, 2 days; at 10 µM; stronger effect = higher value.
The mark [10] stands for this setting: measured here: cell density z-score.
Setting [11] is: measured here: nuclear c-Myc green intensity z-score.
Where [12] appears, read: measured here: nuclear pErk red intensity z-score, stronger effect = higher value.

Sequence of Dual specificity protein phosphatase 6 (Homo sapiens) (Q16828 whole entry, looked up): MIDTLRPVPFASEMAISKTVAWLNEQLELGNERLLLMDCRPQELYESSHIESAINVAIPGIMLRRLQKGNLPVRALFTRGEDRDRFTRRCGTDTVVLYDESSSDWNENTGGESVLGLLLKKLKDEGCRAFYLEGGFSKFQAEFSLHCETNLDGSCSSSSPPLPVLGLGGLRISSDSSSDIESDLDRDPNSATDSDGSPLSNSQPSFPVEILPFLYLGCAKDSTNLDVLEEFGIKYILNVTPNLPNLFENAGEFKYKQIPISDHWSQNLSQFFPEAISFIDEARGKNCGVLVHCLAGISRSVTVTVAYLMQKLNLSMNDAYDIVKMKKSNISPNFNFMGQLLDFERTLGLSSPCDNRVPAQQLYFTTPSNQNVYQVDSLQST

The term inhibition denotes the change of the read-out against control, counted positive when it falls. For `c1ccc2c(c1)NC(c1ccncc1)n1c-2nc2ccccc21` (centres undefined), the cell count in assay [1] worked out at 301. For the same molecule, the inhibition in assay [1] is 5% (inactive); in [2], -118% (inactive); in [4], -2.91% (inactive); in [9] it was -2.42% (inactive). Moreover, the nuclei count in [2] was determined as 108%. The figures for the z-score in assay [3] (setting [10]), in [3] (setting [11]) and in [3] (setting [12]) were -1.27, 1.48 and 0.784, respectively. Moreover, the fluorescence slope in assay [5] was -0.384 (inactive). Further, the NADPH fluorescence slope in assay [6] was -5.4e-05 (inactive). Moreover, the slope in assay [7] is 0.00501 (inactive). For the same molecule, the molecule was called inactive in assay [8].
Consider `c1ccc(-c2nn3c(C4CCCCC4)nnc3s2)cc1`, for which the cell count in [1] was found to be 527. Also, the inhibition in assay [1] was -1.4% (inactive); in assay [2], -81.3% (inactive); in [4], -18.6% (inactive); in [9] it was 6.49% (inactive). The nuclei count in assay [2] amounted to 142%. Moreover, the results for the z-score in assay [3] (setting [10]), in assay [3] (setting [11]) and in assay [3] (setting [12]) were -0.66, 0.347 and 1.15, respectively. The fluorescence slope in assay [5] was -0.435 (inactive). The NADPH fluorescence slope in assay [6] is -8.4e-05 (inactive). In addition, the slope in assay [7] was 0.00411 (inactive). Further, in assay [8], the result was inactive.
Turning to `CCSc1nc(N)c2c3c(sc2n1)CCC3`, the cell count in assay [1] was found to be 602. The inhibition is -14.1% (inactive) in [1], -20.6% (inactive) in [2], 7.7% (inactive) in assay [4] and -5.03% (inactive) in assay [9]. In addition, the nuclei count in assay [2] is 146%. Moreover, the z-score in [3] (setting [10]) was found to be 0.476; in [3] (setting [11]), 0.818; in [3] (setting [12]), 0.254. Further, the fluorescence slope in [5] was -0.408 (inactive). Also, in [6], the NADPH fluorescence slope is -4.9e-05 (inactive). Besides, the slope in assay [7] was 0.00637 (inactive). The molecule was called inactive in [8].
With `CCCCNC(=O)C(C#N)c1nc2ccccc2nc1N1CCN(c2ccccc2F)CC1` (centres undefined), the cell count in assay [1] was found to be 406. For the same molecule, the inhibition in [1] was 7.2% (inactive); in [2] it was -12% (inactive); in assay [4], -1.12% (inactive); in [9], 6.61% (inactive). Also, the nuclei count in assay [2] came to 105%. Besides, the z-score in assay [3] (setting [10]) was -0.801; in assay [3] (setting [11]), -1.22; in assay [3] (setting [12]), 0.341. In assay [5], the fluorescence slope is -0.475 (inactive). In addition, the NADPH fluorescence slope in assay [6] was -3.8e-05 (inactive). Moreover, the slope in assay [7] is 0.00688 (inactive). Also, the outcome in assay [8] was inactive.
Take `CCCSc1nc(N2CCCC2)c2c(c1C#N)CC(C)(C)OC2`: in [1], the cell count is 521. In addition, the inhibition in [1] is -7.7% (inactive); in [2], -153% (inactive); in assay [4], 36.9% (inactive); in assay [9], 9.15% (inactive). In assay [2], this molecule yielded a nuclei count of 173%. Besides, the values for the z-score in assay [3] (setting [10]), in [3] (setting [11]) and in assay [3] (setting [12]) were 1.7, -1.87 and -0.14, respectively. For the same molecule, the fluorescence slope in [5] is -0.322 (inactive). Moreover, the NADPH fluorescence slope in [6] is 4.6e-06 (inactive). The slope in [7] was 0.00655 (inactive). Also, in assay [8], the result was inactive.
For `Cc1oc2cc(O)cc(C)c2c(=O)c1-c1cnn(-c2ccccc2)c1`, the cell count in assay [1] was 578. For the same molecule, the inhibition in assay [1] is -1.3% (inactive); in assay [2], -189% (inactive); in [4], 15.9% (inactive); in [9], 20.5% (inactive). This molecule registered a nuclei count in assay [2] of 149%. Besides, the values for the z-score in assay [3] (setting [10]), in assay [3] (setting [11]) and in [3] (setting [12]) were 0.4, 1.63 and 0.0441, respectively. Also, the fluorescence slope in [5] is -0.509 (inactive). For the same molecule, the NADPH fluorescence slope in assay [6] is -5.7e-05 (inactive). The slope in assay [7] is 0.00468 (inactive). In addition, in assay [8], the molecule was classed as inactive.
On to `CCOC(=O)C1=C(C)N=C2SC(C)C(=O)N2C1c1ccc(OC(C)=O)c(OC)c1` (centres undefined), for which, in [1], the cell count came out at 364. The inhibition was -4% (inactive) in assay [1], -11.8% (inactive) in [2], -4.59% (inactive) in assay [4] and 21.6% (inactive) in assay [9]. For the same molecule, the nuclei count in assay [2] came to 184%. Moreover, the z-score in assay [3] (setting [10]) is 0.885; in assay [3] (setting [11]), -1.84; in [3] (setting [12]), 1.33. The fluorescence slope in [5] was -0.413 (inactive). In addition, the NADPH fluorescence slope in [6] is -0.000136 (inactive). For the same molecule, the slope in assay [7] is 0.00549 (inactive). Further, the outcome in assay [8] was inactive.
For `Cc1cc(C)c(C#N)c(SCC(=O)N2CCN(Cc3ccccc3)CC2)n1`, the cell count in [1] is 660. Also, the inhibition in [1] is -29% (inactive); in assay [2], -68.1% (inactive); in assay [4] it was -7.28% (inactive); in assay [9], 8.58% (inactive). For the same molecule, the nuclei count in assay [2] is 173%. Besides, the results for the z-score in [3] (setting [10]), in assay [3] (setting [11]) and in [3] (setting [12]) were -1.99, 0.41 and 1.64, respectively. The fluorescence slope in assay [5] was -0.419 (inactive). Further, in assay [6], the NADPH fluorescence slope is -3.2e-05 (inactive). Further, the slope in assay [7] is 0.00644 (inactive). For the same molecule, in assay [8], the result was inactive.
As to `c1ccc(-c2nnc3sc(Cc4cccs4)nn23)cc1`, the cell count in assay [1] turned out to be 602. Further, the inhibition in [1] was -16% (inactive); in [2], -149% (inactive); in assay [4] it was 11.9% (inactive); in assay [9], 21.4% (inactive). This molecule also returned a nuclei count in assay [2] of 174%. For the same molecule, the z-score in assay [3] (setting [10]) is 0.71; in assay [3] (setting [11]), -1.88; in assay [3] (setting [12]), -0.974. Also, the fluorescence slope in [5] was -0.467 (inactive). Further, the NADPH fluorescence slope in assay [6] is -0.000133 (inactive). Moreover, the slope in [7] is 0.00581 (inactive). Moreover, in [8], the outcome is “active; no signal in gallbladder only”.
On to `CCCCCCSC1=C(C#N)C(c2ccccc2)CC(=O)N1` (centres undefined), for which the cell count in assay [1] amounted to 469. In addition, the inhibition in [1] was 0.6% (inactive); in assay [2], -6.9% (inactive); in [4], 18.9% (inactive); in assay [9] it was 24.3% (inactive). The molecule also yielded a nuclei count in [2] of 74.3%. In addition, the values for the z-score in [3] (setting [10]), in [3] (setting [11]) and in assay [3] (setting [12]) were 0.751, 0.0915 and -1.53, respectively. In assay [5], the fluorescence slope was -0.513 (inactive). Moreover, the NADPH fluorescence slope in [6] is -6.1e-05 (inactive). Besides, in assay [7], the slope is 0.00499 (inactive). Besides, the call in [8] was inactive.
For the molecule `Cc1ccc(S(=O)(=O)/C(C#N)=C/c2c(N3CCN(C)CC3)nc3c(C)cccn3c2=O)cc1`, the cell count in [1] stood at 485. Also, the inhibition was 3.3% (inactive) in [1], 20% (inactive) in assay [2], 20.3% (inactive) in assay [4] and -7.2% (inactive) in [9]. The same molecule displayed a nuclei count in [2] of 160%. Further, the results for the z-score in assay [3] (setting [10]), in assay [3] (setting [11]) and in assay [3] (setting [12]) were -0.459, 0.434 and 1.14, respectively. In addition, the fluorescence slope in assay [5] was -0.382 (inactive). Further, the NADPH fluorescence slope in assay [6] was -4.1e-05 (inactive). In assay [7], the slope is 0.00164 (active). The call in assay [8] was inactive.
Take `CCOP(=O)(c1ccccc1)c1nc(-c2ccc(F)cc2)oc1N1CCCCC1` (centres undefined): the cell count in assay [1] came out at 658. Further, the inhibition was 1.8% (inactive) in [1], -100% (inactive) in assay [2], 4.25% (inactive) in assay [4] and 2.55% (inactive) in assay [9]. The same molecule gave a nuclei count in assay [2] of 136%. Besides, the results for the z-score in assay [3] (setting [10]), in assay [3] (setting [11]) and in [3] (setting [12]) were 0.739, -0.227 and 1.53, respectively. Further, the fluorescence slope in assay [5] was -0.529 (inactive). Also, the NADPH fluorescence slope in [6] is -0.000105 (inactive). Further, the slope in assay [7] is 0.00389 (inactive). Also, the call in assay [8] was inactive.
Consider `CCc1nnc(NC(=O)CSc2nc(C)c3c(c2C#N)CCCC3)s1`, for which the cell count in [1] turned out to be 613. Further, the inhibition was -13.4% (inactive) in [1], -129% (inactive) in assay [2], -0.674% (inactive) in assay [4] and 9.29% (inactive) in assay [9]. The same molecule yielded a nuclei count in [2] of 189%. Further, the z-score in assay [3] (setting [10]) is -0.0126; in [3] (setting [11]), 0.0813; in assay [3] (setting [12]), -0.0712. Also, in assay [5], the fluorescence slope was -0.446 (inactive). Further, in assay [6], the NADPH fluorescence slope is 4.7e-06 (inactive). The slope in [7] was 0.00625 (inactive). In assay [8], the result was inactive.
